{"source": "ChEMBL document CHEMBL1150832", "about": "“Phenylnaphthalene compounds from the subterranean part of Vitex rotundifolia and their antibacterial activity against methicillin-resistant Staphylococcus aureus” (2001)", "test_system": "Staphylococcus aureus", "assay": "Antimicrobial activity against methicillin-sensitive Staphylococcus aureus ATCC 6538 at 100 ug after 20 hrs by agar plate diffusion assay", "type": "functional, organism-based", "method_in_brief": "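Agar disk diffusion. Cells were grown on Mueller-Hinton agar at 37 °C for 24 h, resuspended in Mueller-Hinton broth to 108 CFU/mL and incubated again. They were then diluted to 105 CFU/mL and used to inoculate Mueller-Hinton agar plates. 6 mm disks loaded with 100 µg compound were placed on the plates and incubated 20 h at 37 °C. Inhibition zones >10 mm were scored positive.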", "note": "Active and inactive are the calls of the source. The rule behind the calls is not given here."}
{"smiles": "COc1cc(-c2c(O)c(C=O)cc3cc(OC)c(O)cc23)ccc1O", "values": [{"measurement": "Activity", "value": "inactive"}]}
{"smiles": "COc1cc(C[C@@H](CO)[C@H](CO)Cc2ccc(O)c(OC)c2)ccc1O", "values": [{"measurement": "Activity", "value": "inactive"}]}
{"smiles": "COc1cc2cc3c(c(-c4ccc(OC)c(OC)c4)c2cc1O)COC3=O", "values": [{"measurement": "Activity", "value": "inactive"}]}
{"smiles": "COc1ccc(-c2c(O)c(C=O)cc3ccc(O)c(OC)c23)cc1OC", "values": [{"measurement": "Activity", "value": "inactive"}]}
{"smiles": "COc1ccc(-c2c3c(cc4ccc(O)c(OC)c24)C(=O)OC3)cc1OC", "values": [{"measurement": "Activity", "value": "inactive"}]}
